According to ChEMBL document CHEMBL1158396 (2009):

Columns and labels:
HL-60 [1] = experiment: Antiproliferative activity against human HL60 cells at 10 uM after 72 hrs by MTS assay; type: functional; details: HL-60, 72 h
How it was run: (§1)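 Cells kept in Glutamax RPMI with 10% fetal calf serum, penicillin and streptomycin, at 37 °C in 5% CO2. Plated at 500–800 cells/well and left 24 h before adding compound in DMSO (10^-6 or 10^-5 M final). Exposure was continuous for 72 h, then MTS read-out at 490 nm, in triplicate. Percent inhibition was taken from absorbance versus control wells after blank subtraction.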

K562 [2] = experiment: Antiproliferative activity against human K562 cells at 10 uM after 72 hrs by MTS assay; type: functional; details: K562, 72 h; how it was run: as §1
HL-60 [3] = experiment: Antiproliferative activity against human HL60 cells at 1 uM after 72 hrs by MTS assay; type: functional; details: HL-60, 72 h; how it was run: as §1
K562 [4] = experiment: Antiproliferative activity against human K562 cells at 1 uM after 72 hrs by MTS assay; type: functional; details: K562, 72 h; how it was run: as §1
Sus scrofa [5] = organism: Sus scrofa; experiment: Inhibition of pig CK1 assessed as residual enzyme activity at 10 uM
[6] = target: Cyclin-dependent kinase 5/CDK5 activator 1 (Homo sapiens) (UniProt Q00535+Q15078); experiment: Inhibition of GST-CDK5/p25 expressed in Escherichia coli assessed as residual enzyme activity at 10 uM
[7] = target: Dual specificity tyrosine-phosphorylation-regulated kinase 1A (Rattus norvegicus) (UniProt Q63470); experiment: Inhibition of rat GST-fused Dyrk1a expressed in Escherichia coli assessed as residual enzyme activity at 10 uM
Sus scrofa [8] = organism: Sus scrofa; experiment: Inhibition of pig GSK3 assessed as residual enzyme activity at 10 uM
HL-60 [9] = experiment: Antiproliferative activity against human HL60 cells at 0.25 nM after 72 hrs by MTS assay; type: functional; details: HL-60, 72 h
K562 [10] = experiment: Antiproliferative activity against human K562 cells at 0.25 nM after 72 hrs by MTS assay; type: functional; details: K562, 72 h

Cyclin-dependent kinase 5/CDK5 activator 1 (Homo sapiens), sequence (Q00535 whole entry, the tested form may be a part): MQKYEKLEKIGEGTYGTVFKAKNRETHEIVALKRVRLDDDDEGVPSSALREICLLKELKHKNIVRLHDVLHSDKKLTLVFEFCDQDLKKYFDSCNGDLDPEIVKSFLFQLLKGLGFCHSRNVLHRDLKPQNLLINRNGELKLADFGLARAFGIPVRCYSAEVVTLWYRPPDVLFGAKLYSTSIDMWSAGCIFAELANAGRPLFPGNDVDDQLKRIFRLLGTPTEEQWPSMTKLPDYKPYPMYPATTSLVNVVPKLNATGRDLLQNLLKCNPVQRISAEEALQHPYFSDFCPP
Cyclin-dependent kinase 5/CDK5 activator 1 (Homo sapiens), sequence (Q15078 99-307 partner limits assumed): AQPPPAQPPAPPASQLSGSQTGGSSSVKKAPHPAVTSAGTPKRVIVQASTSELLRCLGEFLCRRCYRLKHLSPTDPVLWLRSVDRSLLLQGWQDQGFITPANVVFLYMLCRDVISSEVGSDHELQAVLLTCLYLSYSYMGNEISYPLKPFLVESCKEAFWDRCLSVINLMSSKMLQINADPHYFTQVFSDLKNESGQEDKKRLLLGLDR

Row | SMILES | inhibition at 10 µM (HL-60 [1]) [%] | inhibition at 10 µM (K562 [2]) [%] | inhibition at 1 µM (HL-60 [3]) [%] | inhibition at 1 µM (K562 [4]) [%] | Activity (Sus scrofa [5]) [%] | Activity [6] [%] | Activity [7] [%] | Activity (Sus scrofa [8]) [%] | inhibition at 0.00025 µM (HL-60 [9]) [%] | inhibition at 0.00025 µM (K562 [10]) [%]
1 | CC(=O)OC[C@H]1O[C@@H](N2C(=O)/C(=C3/C(=O)Nc4ncc(C#CCNC(=O)OCc5ccccc5)cc43)c3cc(Br)ccc32)[C@H](OC(C)=O)[C@@H](OC(C)=O)[C@@H]1OC(C)=O | 0 | 5 | 0 | 0 | – | – | – | – | – | –
2 | CC(=O)OC[C@H]1O[C@@H](N2C(=O)/C(=C3/C(=O)Nc4ncc(C#CCNC(=O)OCc5ccccc5)cc43)c3ccccc32)[C@H](OC(C)=O)[C@@H](OC(C)=O)[C@@H]1OC(C)=O | 11 | 59 | 0 | 4 | > 65 | > 65 | > 65 | > 65 | – | –
3 | CC(=O)OC[C@H]1O[C@@H](N2C(=O)/C(=C3/C(=O)Nc4ccc(C#CCNC(=O)OCc5ccccc5)cc43)c3cc(Br)ccc32)[C@H](OC(C)=O)[C@@H](OC(C)=O)[C@@H]1OC(C)=O | 0 | 2 | 0 | 1 | > 65 | > 65 | > 65 | > 65 | – | –
4 | CC(=O)OC[C@H]1O[C@@H](N2C(=O)/C(=C3/C(=O)Nc4ncc(C#CCCO)cc43)c3ccccc32)[C@H](OC(C)=O)[C@@H](OC(C)=O)[C@@H]1OC(C)=O | 0 | 10 | 0 | 5 | – | – | – | – | – | –
5 | CC(=O)OC[C@H]1O[C@@H](N2C(=O)/C(=C3/C(=O)Nc4ncc(I)cc43)c3ccccc32)[C@H](OC(C)=O)[C@@H](OC(C)=O)[C@@H]1OC(C)=O | 1 | 47 | 0 | 0 | > 65 | > 65 | > 65 | > 65 | – | –
6 | CC(=O)OC[C@H]1O[C@@H](N2C(=O)/C(=C3/C(=O)Nc4ncc(Br)cc43)c3ccccc32)[C@H](OC(C)=O)[C@@H](OC(C)=O)[C@@H]1OC(C)=O | – | – | – | – | – | > 65 | > 65 | – | – | –
7 | CC(=O)OC[C@H]1O[C@@H](N2C(=O)/C(=C3/C(=O)Nc4ccc(I)cc43)c3cc(Br)ccc32)[C@H](OC(C)=O)[C@@H](OC(C)=O)[C@@H]1OC(C)=O | 0 | 3 | 0 | 0 | > 65 | > 65 | > 65 | > 65 | – | –
8 | CC(=O)OC[C@H]1O[C@@H](N2C(=O)/C(=C3/C(=O)Nc4ccc(C#CCCO)cc43)c3ccccc32)[C@H](OC(C)=O)[C@@H](OC(C)=O)[C@@H]1OC(C)=O | 8 | 33 | 0 | 2 | > 65 | > 65 | > 65 | > 65 | – | –
9 | CC(=O)OC[C@H]1O[C@@H](N2C(=O)/C(=C3/C(=O)Nc4ccc(C#CCNC(=O)OCc5ccccc5)cc43)c3ccccc32)[C@H](OC(C)=O)[C@@H](OC(C)=O)[C@@H]1OC(C)=O | 1 | 6 | 0 | 0 | > 65 | > 65 | > 65 | > 65 | – | –
10 | CC(=O)OC[C@H]1O[C@@H](N2C(=O)/C(=C3/C(=O)Nc4ncc(I)cc43)c3cc(Br)ccc32)[C@H](OC(C)=O)[C@@H](OC(C)=O)[C@@H]1OC(C)=O | 0 | 3 | 0 | 0 | – | – | – | – | – | –
11 | CC(=O)O[C@@]12CO[C@@H]1C[C@H](O)[C@@]1(C)C(=O)[C@H](O)C3=C(C)[C@@H](OC(=O)[C@H](O)[C@@H](NC(=O)OC(C)(C)C)c4ccccc4)C[C@@](O)([C@@H](OC(=O)c4ccccc4)[C@H]21)C3(C)C [DOCETAXEL] | – | – | – | – | – | – | – | – | 46 | 32
12 | CC(=O)OC[C@H]1O[C@@H](N2C(=O)/C(=C3/C(=O)Nc4ccc(I)cc43)c3ccccc32)[C@H](OC(C)=O)[C@@H](OC(C)=O)[C@@H]1OC(C)=O | – | – | – | – | – | > 65 | > 65 | – | – | –
13 | CC(=O)OC[C@H]1O[C@@H](N2C(=O)/C(=C3/C(=O)Nc4ncc(Br)cc43)c3cc(Br)ccc32)[C@H](OC(C)=O)[C@@H](OC(C)=O)[C@@H]1OC(C)=O | 0 | 4 | 0 | 3 | > 65 | > 65 | > 65 | > 65 | – | –
